Screening data (PubChem)
This is one part of a sample in which hits are shown more often than they occur.
D1 allo mod: allosterically modulates the human D1 dopamine receptor. P21728. HEK293 D1, CRE-luciferase, dopamine EC30 potentiation; actives deviate in either direction. AID 641. B-score at 10 µM. 5.9% of 58,000 active;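 active = luminescence count or its row- and column-corrected plate score outside the 99.7% band of the plate's sample wells, on either side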
hDAT+cocaine: changed human dopamine transporter uptake under cocaine IC80 | Q01959 | LLC-PK1 hDAT cells, [14C]-dopamine uptake with cocaine IC80; actives deviate in either direction | B-score at 10 µM | 1.3% of 110,000 active | AID 449768;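 active = Z score or B-score, a plate-position-corrected score, falls beyond the plate's 99.7% confidence bounds, in either direction; inactive = both scores lie inside the 99.7% bounds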;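 also: scored against the spread of the other compound wells on the same plate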
Target sequence (Q01959 whole entry, looked up): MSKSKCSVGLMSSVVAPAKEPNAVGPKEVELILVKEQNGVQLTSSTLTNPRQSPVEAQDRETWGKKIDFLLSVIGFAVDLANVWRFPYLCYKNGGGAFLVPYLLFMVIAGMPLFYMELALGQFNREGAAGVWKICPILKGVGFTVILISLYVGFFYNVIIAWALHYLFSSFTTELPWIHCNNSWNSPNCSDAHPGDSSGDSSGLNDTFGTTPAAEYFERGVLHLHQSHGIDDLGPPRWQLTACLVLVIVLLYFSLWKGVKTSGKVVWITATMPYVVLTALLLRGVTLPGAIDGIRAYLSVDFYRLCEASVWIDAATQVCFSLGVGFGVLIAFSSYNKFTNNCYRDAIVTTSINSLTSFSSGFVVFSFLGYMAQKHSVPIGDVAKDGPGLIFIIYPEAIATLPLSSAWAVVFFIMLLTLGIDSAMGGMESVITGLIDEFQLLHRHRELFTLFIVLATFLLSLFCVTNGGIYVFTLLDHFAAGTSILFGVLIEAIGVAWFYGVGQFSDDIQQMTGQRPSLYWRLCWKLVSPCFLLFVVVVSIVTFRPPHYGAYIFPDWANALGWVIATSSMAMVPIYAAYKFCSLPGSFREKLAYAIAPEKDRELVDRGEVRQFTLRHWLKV
WNV NS2B-NS3 inh: blocks West Nile virus NS2B-NS3 protease activity | P06935 | WNV NS2B-NS3 protease, fluorogenic substrate Ex360/Em465; hits give low values | z-score (concentration not given with the values) | AID 577 | 0.18% of 65,000 active; in the data active = z-score below about -3
AP complement: orthogonal test for alternative complement pathway inhibitors. Human serum alternative complement pathway, LPS-coated ELISA, C3 deposition; tested in compound mixtures. inhibition, % at 5 µM. 0.08% of 62,000 active;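 active = inhibition above 30% in each of the two pooled mixtures holding the compound, so the lower value exceeds 30%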;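 also: 0% = serum in Mg-EGTA without compound and 100% = EDTA serum blank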
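Medium: diluted human serum in Mg2+-EGTA GVB++. Assay system: human serum complement alternative pathway, C3 deposition onto LPS. Also added: Plate-bound LPS. Technique: Anti-C3 ELISA, OD 450 nm. Measure: percent inhibition. Incubation: 1 h at 37 °C. Dosing: 5 µM each compound, pools of ten, 50 µM per pool.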
* = called active by the depositor.

What do the screens show for `CCOC(=O)C1=C(N)n2c(s/c(=C/c3ccco3)c2=O)=C(C(=O)OC)C1c1ccco1` (stereo unspecified)?
D1 allo mod: 1.49; hDAT+cocaine: 1.28; WNV NS2B-NS3 inh: 1.74; AP complement: -27.0

What do the screens show for `Cc1nnc(NC(=O)C2COc3ccccc3O2)s1` (stereo unspecified)?
D1 allo mod: -0.5; hDAT+cocaine: 0.181; WNV NS2B-NS3 inh: 0.15; AP complement: 8.2

How did O=C(CSc1nnc(-c2ccco2)n1-c1ccccc1)N1CCOCC1 do in these assays?
D1 allo mod: -0.668; hDAT+cocaine: 0.468; WNV NS2B-NS3 inh: 1.37; AP complement: 7.3

Results for O=C1C(C=NCc2ccncc2)=C(O)c2ccccc21 ?
hDAT+cocaine: 0.363

What do the screens show for `CCC1Sc2ccccc2N(CC(=O)NCc2ccc3c(c2)OCO3)C1=O` (stereo unspecified)?
D1 allo mod: -2.63*; hDAT+cocaine: 0.361; WNV NS2B-NS3 inh: -0.52; AP complement: -1.8

Results for C/C(=N/NC(=O)c1cc2ccccc2cc1O)C1C(=O)c2ccccc2C1=O ?
hDAT+cocaine: -0.57

Results for COC(=O)c1ccc(OC(=O)c2ccco2)cc1 ?
D1 allo mod: 0.0141; hDAT+cocaine: -7.45*; WNV NS2B-NS3 inh: 0.32; AP complement: 8.4

Results for COc1cc(CCCN2C(=S)NC[C@@H]2Cc2ccccc2)cc(OC)c1OC ?
hDAT+cocaine: 2.99*

What do the screens show for `CCOC(=O)C(C(=O)OCC)C(C(=O)OCC)N1CCOCC1` (stereo unspecified)?
hDAT+cocaine: 0.0531

How did O=C(NCC1CC1)[C@]1(C(F)(F)F)C[C@H](CCC2CCCCC2)CCCO1 do in these assays?
hDAT+cocaine: 0.0997

Results for O=C(NCCc1csc(-c2ccccc2)n1)c1cccs1 ?
D1 allo mod: -5.05*; hDAT+cocaine: 1.81; WNV NS2B-NS3 inh: -0.44; AP complement: 10.2

What do the screens show for `Cc1ccc(NCc2nnc(SCC(=O)Nc3cccc(O)c3)n2CC2CCCO2)c(C)c1` (stereo unspecified)?
D1 allo mod: -0.705; WNV NS2B-NS3 inh: -1.09; AP complement: 11.8

What do the screens show for `Brc1ccccc1-c1nnc2sc(Cc3ccccc3)nn12`?
D1 allo mod: 1.69; hDAT+cocaine: 1.11; WNV NS2B-NS3 inh: -0.00146; AP complement: 12.7

Results for COC(=O)c1ccc(CSc2nnc(SCc3ccc(C(=O)OC)o3)s2)o1 ?
D1 allo mod: 0.331; hDAT+cocaine: -0.897; WNV NS2B-NS3 inh: -3.49*; AP complement: 17.4

What do the screens show for `COC(=O)c1cn(NC(=O)c2ccc3c(c2)OCO3)c(=O)c2ccccc12`?
D1 allo mod: -0.128; hDAT+cocaine: 0.119; WNV NS2B-NS3 inh: 1.87; AP complement: 7.4

Results for Cc1ccccc1NC(=O)c1ccc(CN2CCC(Cc3ccccc3)CC2)cc1 ?
hDAT+cocaine: -3.73*

How did Cc1nonc1NC(=O)Nc1cccnc1 do in these assays?
hDAT+cocaine: -0.094; WNV NS2B-NS3 inh: -1.23; AP complement: 5.4

What do the screens show for `CCn1c(CCNC(=O)c2ccc(Cl)c(Cl)c2)nnc1SCCOc1ccc(OC)cc1`?
hDAT+cocaine: -0.66

Results for Nc1c(C(=O)c2ccccc2)oc2ccccc12 ?
hDAT+cocaine: 0.118

How did O=C(c1ccco1)N1CCN(C(=O)c2cccn3c(=O)c4c5c(sc4nc23)CCCC5)CC1 do in these assays?
D1 allo mod: 3.82*; WNV NS2B-NS3 inh: 0.86; AP complement: -3.8

What do the screens show for `CCN1C(=O)c2cccc3c(NC(=O)c4ccc(S(=O)(=O)N5CCOCC5)cc4)ccc1c23`?
D1 allo mod: -0.844; hDAT+cocaine: 3.7*; WNV NS2B-NS3 inh: 1.56; AP complement: 3.5

How did COc1ccc(C2=C(O)C(C)N(c3ccccc3)C2=N)cc1OC (stereo unspecified) do in these assays?
D1 allo mod: -3.54*; hDAT+cocaine: 0.185; WNV NS2B-NS3 inh: 0.09; AP complement: 5.9

Results for COc1ccc(C(OC(=O)c2ccco2)C(=O)NCC2CCCO2)cc1 (stereo unspecified) ?
D1 allo mod: 0.583; hDAT+cocaine: -7.27*; WNV NS2B-NS3 inh: -0.09; AP complement: -7.0

What do the screens show for `COc1ccc(C(=O)NC(=O)Nc2cc(C)ccn2)cc1`?
D1 allo mod: -5.98*; hDAT+cocaine: -1.49; WNV NS2B-NS3 inh: 1.12; AP complement: 6.4

Results for CC(C)(C)CN1C(N)=NC[C@@H]1Cc1ccccc1 ?
hDAT+cocaine: -2.68*

What do the screens show for `CCOC(=O)c1c(C(F)(F)C(F)(F)C(F)(F)C(F)(F)F)n[nH]c1C`?
hDAT+cocaine: 0.00701; WNV NS2B-NS3 inh: -1.15; AP complement: 8.4

What do the screens show for `CCCCCC(=O)Nc1cccc(C2=NOC3(C2)C[C@H](C(N)=O)N(C(=O)c2ccccc2C(=O)c2ccccc2)C3)c1` (stereo partly specified)?
hDAT+cocaine: 3.69*

Results for CCO[C@@H]1OC(C(=O)Nc2ccccc2)=C[C@H](C2CC2)[C@H]1CCCO ?
hDAT+cocaine: 0.0249

What do the screens show for `COC(=O)[C@@H]1C[C@@]2(O)[C@@H](O)[C@@H](O)[C@@H](O)C[C@H]2N1CC(c1ccccc1)c1ccccc1`?
hDAT+cocaine: -0.0655

Results for COC(=O)c1sc2nc(-c3ccco3)ccc2c1N ?
D1 allo mod: -3.19*; hDAT+cocaine: 0.329; WNV NS2B-NS3 inh: 0.6; AP complement: -7.7

What do the screens show for `O=C1C=C(N2CCOCC2)CCC1`?
hDAT+cocaine: 0.239

Results for Clc1cccc(Cl)c1-c1nnc2cccc(Cl)n12 ?
hDAT+cocaine: 0.00426

Results for O=C(NC1CCCC1)c1cccnc1N1CCCCCC1 ?
D1 allo mod: -0.0172; hDAT+cocaine: 0.000399; WNV NS2B-NS3 inh: 1.08; AP complement: -1.5

What do the screens show for `CN(c1ccc(OCC(=O)N2CCCCC2)cc1)S(=O)(=O)c1cccs1`?
hDAT+cocaine: 3.02*; WNV NS2B-NS3 inh: 0.95; AP complement: -5.2

How did COc1cccc(C(=O)NC2(C(F)(F)F)N=C3SCCN3C2=O)c1 (stereo unspecified) do in these assays?
D1 allo mod: -0.308; hDAT+cocaine: 1.37; WNV NS2B-NS3 inh: -4.77*; AP complement: -6.1

Results for Nc1nnc(SCc2cccc(C(F)(F)F)c2)s1 ?
D1 allo mod: 0.131; hDAT+cocaine: -2.69*; WNV NS2B-NS3 inh: 1.02; AP complement: 18.3

How did CC(C)Nc1ncnc2c1cnn2-c1ccccc1 do in these assays?
D1 allo mod: -4.42*; hDAT+cocaine: 1.36; WNV NS2B-NS3 inh: -0.24; AP complement: 6.8

What do the screens show for `CC(NC(=O)Nc1cccnc1)(C(F)(F)F)C(F)(F)F`?
hDAT+cocaine: -1.06; WNV NS2B-NS3 inh: 0.73

How did COc1ccc(CCNC(=O)COc2ccc(S(=O)(=O)N3CCOCC3)cc2)cc1 do in these assays?
D1 allo mod: 0.654; hDAT+cocaine: 2.44*; WNV NS2B-NS3 inh: 0.43; AP complement: 12.1

How did COCCNC(=O)c1ccc2c(=O)n(CCOC)c(=O)[nH]c2c1 do in these assays?
hDAT+cocaine: -8.96*; WNV NS2B-NS3 inh: -0.96; AP complement: -3.0

What do the screens show for `O=C(/C=C/Nc1ccc(F)cc1)c1ccco1`?
D1 allo mod: -7.31*; hDAT+cocaine: 0.093; WNV NS2B-NS3 inh: 0.09; AP complement: 8.3

Results for CC(NC(=O)Nc1cccc([N+](=O)[O-])c1)(C(F)(F)F)C(F)(F)F ?
hDAT+cocaine: -3.02*

Results for COc1ccccc1-n1cnc2cc(NCc3cccs3)ccc21 ?
hDAT+cocaine: -2.52*
